Experimental data published in ChEMBL document CHEMBL4425094, “Novel Benzo[a]quinolizidine Analogs Induce Cancer Cell Death through Paraptosis and Apoptosis” (J Med Chem, 2016).
pIC50: −log10 of the molar value. Calls of active or inactive are those of the source. The calls are words filed in the database; no cut-off is given here.

Tests used:
MDA-MB-231 = assay: Cytotoxicity against human MDA-MB-231 cells assessed as cell growth inhibition after 24 hrs by MTT assay; type: functional, cell-based; settings: MDA-MB-231, 24 h
Outline: (§1)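 Cells seeded 24 h in RPMI 1640 + 10% FBS. RWPE-1 was kept in K-SFM with bovine pituitary extract and EGF. Cells then exposed to compounds for 24 h at 37 °C, 5% CO2, with DMSO vehicle and docetaxel as positive control. MTT added for 4 h, absorbance read at 570 nm. Triplicate runs, IC50 reported as mean of three experiments.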

HeLa = assay: Cytotoxicity against human HeLa cells assessed as cell growth inhibition after 24 hrs by MTT assay; type: functional, cell-based; outline: as §1
K562 = assay: Cytotoxicity against human K562 cells assessed as cell growth inhibition after 24 hrs by MTT assay; type: functional, cell-based; settings: K562, 24 h; outline: as §1
PC-3 [1] = assay: Cytotoxicity against human PC3 cells assessed as cell growth inhibition after 24 hrs by MTT assay; type: functional, cell-based; settings: PC-3, 24 h; outline: as §1
DU-145 = assay: Cytotoxicity against human DU145 cells assessed as cell growth inhibition after 24 hrs by MTT assay; type: functional, cell-based; settings: DU-145, 24 h; outline: as §1
MCF7 = assay: Cytotoxicity against human MCF7 cells assessed as cell growth inhibition after 24 hrs by MTT assay; type: functional, cell-based; settings: MCF7, 24 h; outline: as §1
RWPE-1 = assay: Cytotoxicity against human RWPE1 cells assessed as cell growth inhibition after 24 hrs by MTT assay; type: cell-based; settings: RWPE-1, 24 h; outline: as §1
PC-3 [2] = assay: Induction of morphological changes in human PC3 cells assessed as formation of massive cytoplasmic vacuoles at 1 uM after 12 hrs by confocal microscopic analysis; type: functional, cell-based
PC-3M [3] = assay: Antitumor activity against human PC3M-lluc-C6 cells xenografted in athymic Balb/c mouse assessed as tumor growth inhibition at 15 mg/kg, ip administered every 2 days measured on day 18; type: functional; settings: read-out: TGI
[4] = Toxicity in athymic Balb/c mouse assessed as body weight loss at 15 mg/kg, ip administered every 2 days for 18 days; type: organism-based; settings: in vivo
Outline: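 Male athymic BALB/c-nu mice bearing subcutaneous PC3M-luc-C6 xenografts, n = 5 per group. Dosing was 15 mg/kg i.p. every 2 days for 18 days versus placebo and docetaxel 15 mg/kg groups. Body weight was recorded over the treatment period.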

PC-3M [5] = assay: Antitumor activity against human PC3M-lluc-C6 cells xenografted in athymic Balb/c mouse assessed as decrease in tumor burden by measuring photon intensity at 15 mg/kg, ip measured on day 18 by bioluminescence method (reference value: 2.332 x 10^10 photons/s/cm2); type: functional
PC-3M [6] = assay: Antitumor activity against human PC3M-lluc-C6 cells xenografted in athymic Balb/c mouse assessed as decrease in tumor burden by measuring photon intensity at 15 mg/kg, ip measured on day 9 by bioluminescence method (reference value: 6.501 x 10^9 photons/s/cm2); type: functional
PC-3 [7] = assay: Induction of autophagy in human PC3 cells transfected with mRFP-GFP-LC3 assessed as LC3 granulation of LC3 at 0.5 uM after 8 hrs by fluorescence microscopic analysis; type: functional, cell-based
Outline: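 PC3 cells transfected with an mRFP-GFP-LC3 reporter plasmid, then treated 8 h with 1 μM test agent or 0.5 μM rapamycin (autophagy inducer). Imaged by confocal fluorescence microscopy: yellow puncta (overlapping red/green) scored as autophagosomes, red-only puncta as autolysosomes, since GFP is quenched in acidic lysosomes.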

SMILES	pIC50 (MDA-MB-231)	pIC50 (HeLa)	pIC50 (K562)	pIC50 (PC-3 [1])	pIC50 (DU-145)	pIC50 (MCF7)	pIC50 (RWPE-1)	Activity (PC-3 [2])	inhibition in vivo at 15 mg/kg (PC-3M [3])	Activity [4]	Activity (PC-3M [5])	Activity (PC-3M [6])	Activity (PC-3 [7])
CC(=O)O[C@@]12CO[C@@H]1C[C@H](O)[C@@]1(C)C(=O)[C@H](O)C3=C(C)[C@@H](OC(=O)[C@H](O)[C@@H](NC(=O)OC(C)(C)C)c4ccccc4)C[C@@](O)([C@@H](OC(=O)c4ccccc4)[C@H]21)C3(C)C [DOCETAXEL ANHYDROUS]	7.49	7.21	7.41	7.89	7.59	7.66	5.76	inactive	92%	13.3 g	1.92 ×10⁹ /s/cm2	3.513 ×10⁹ /s/cm2	–
C[C@@H]1C[C@@](C)(O)C[C@H]2c3cc(OCc4cc(C(F)(F)F)cc(C(F)(F)F)c4)c(OCc4cc(C(F)(F)F)cc(C(F)(F)F)c4)cc3CCN12	6.28	5.92	5.74	6.21	5.65	6.09	5.59	Active	–	–	–	–	–
C[C@@H]1C[C@@](C)(O)C[C@H]2c3cc(OCc4cccc(F)c4)c(OCc4cccc(F)c4)cc3CCN12	6.23	6.02	6.00	6.39	5.67	6.33	5.73	Active	–	–	–	–	–
COc1ccc([C@@H]2C[C@@H](O)C[C@H]3c4cc(OCc5cc(C)cc(C)c5)c(OCc5cc(C)cc(C)c5)cc4CCN23)cc1OC	6.01	5.52	5.40	5.94	5.34	5.88	5.52	Active	–	–	–	–	–
C[C@@H]1C[C@@H](O)C[C@H]2c3cc(OCc4cccc(F)c4)c(OCc4cccc(F)c4)cc3CCN12	6.24	5.76	5.85	6.09	5.41	6.31	5.83	Active	–	–	–	–	–
CO[C@H]1C[C@@H]2CC[C@@H](C)[C@@](O)(O2)C(=O)C(=O)N2CCCC[C@H]2C(=O)O[C@H]([C@H](C)C[C@@H]2CC[C@@H](O)[C@H](OC)C2)CC(=O)[C@H](C)/C=C(\C)[C@@H](O)[C@@H](OC)C(=O)[C@H](C)C[C@H](C)/C=C/C=C/C=C/1C	–	–	–	–	–	–	–	–	–	–	–	–	Active
